A selection: hits, their analogues and other compounds. The true share with any hit is near 4.6%.
OX1R antag-1: blocks the human orexin 1 receptor | OX1R-expressing cells, FRET antagonist read-out | inhibition, % at 6.6 µM | hit rate 1.8% among 330,000 | AID 485270; in the data active means inhibition mostly above about 38%, no sharp cut-off; inactive means mostly below about 40%;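 further: 0% = agonist challenge alone and 100% = reference antagonist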
Target sequence (O43613 whole entry, looked up): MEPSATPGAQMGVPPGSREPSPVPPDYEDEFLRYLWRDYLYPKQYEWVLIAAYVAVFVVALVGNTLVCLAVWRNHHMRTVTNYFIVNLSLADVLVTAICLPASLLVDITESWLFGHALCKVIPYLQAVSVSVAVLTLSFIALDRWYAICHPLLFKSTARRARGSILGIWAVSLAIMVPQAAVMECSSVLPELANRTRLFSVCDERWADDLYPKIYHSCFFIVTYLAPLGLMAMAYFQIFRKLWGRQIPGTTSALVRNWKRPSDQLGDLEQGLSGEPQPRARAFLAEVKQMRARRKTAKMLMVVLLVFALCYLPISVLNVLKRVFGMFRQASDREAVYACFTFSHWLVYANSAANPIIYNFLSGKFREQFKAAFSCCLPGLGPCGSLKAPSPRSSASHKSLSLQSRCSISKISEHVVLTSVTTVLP
OX1R antag-2: human HCRTR1 antagonism; inhibition, % at 5 µM; CHO/OX1R cells, Fluo-8 calcium fluorescence, orexin A; hit rate 0.43% among 330,000;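 active means inhibition above its plate's threshold, mean inhibition of all tested compounds on the plate plus 3 SD, cut at about 37% in these data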;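 further: 0% = orexin A challenge wells and 100% = SB-334867-A antagonist wells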
TAAR1 ag: human TAAR1 agonism | AID 624467 | Q96RJ0 | hit rate 0.99% among 360,000 | CHO RD-HGA16 TAAR1, Fluo-8 calcium fluorescence; vehicle wells 0%, saturating PEA agonist 100% | activation, % at 3 µM;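 active means activation above the mean activation of all test compounds in the run plus 3 SD, cut at about 38% in these data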
Target sequence (Q96RJ0 whole entry, looked up): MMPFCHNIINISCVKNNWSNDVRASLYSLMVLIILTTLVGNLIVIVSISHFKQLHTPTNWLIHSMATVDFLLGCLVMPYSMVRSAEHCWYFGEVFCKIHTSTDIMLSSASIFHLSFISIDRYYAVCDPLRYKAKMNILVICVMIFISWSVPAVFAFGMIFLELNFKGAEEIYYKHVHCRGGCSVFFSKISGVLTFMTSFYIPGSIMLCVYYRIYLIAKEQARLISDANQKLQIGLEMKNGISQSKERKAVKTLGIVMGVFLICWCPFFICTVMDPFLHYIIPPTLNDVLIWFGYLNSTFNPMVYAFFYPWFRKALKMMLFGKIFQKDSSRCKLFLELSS
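Signal – calcium-sensitive Fluo-8 signal, excitation 470-495, emission 515-575 nm · System – RD-HGA16 (CHO) cells co-expressing Gα16 and hTAAR1 · Incubation – 17-24 h seeding, 75 min 37 °C dye, 30 min RT · Compound dosing – 3 µM single concentration · Repeats – no replicates (n 1)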
CHO parental Ca: counter-screen: ATP calcium response change in parental CHO cells; parental CHO-K1, ATP-induced calcium, Fluo-8 fluorescence; inhibition, % at 5.6 µM; hit rate 0.63% among 330,000; AID 463079;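 active means inhibition above that plate's mean sample inhibition plus 3 SD, cut at about 26% in these data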;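 further: 0% = ATP-challenged DMSO wells and 100% = DMSO wells without ATP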
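material = parental CHO cells | also added = ATP as calcium-mobilizing challenge | dosing = single point at 5.6 µM | detection = intracellular calcium via Fluo-8 no-wash fluorescent dye | read-out = % inhibition | benchmarks = low control ATP plus DMSO, high control DMSO only | repeats = one well per compound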
TAAR1 antag: human TAAR1 antagonism. hit rate 1.5% among 360,000. inhibition, % at 3 µM. CHO RD-HGA16 TAAR1, Fluo-8 calcium fluorescence, antagonist. AID 624466;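 active means inhibition above a per-plate cutoff, the mean inhibition of test compounds on that plate plus 3 SD, cut at about 49% in these data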;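 further: 0% = DMSO plus EC80 beta-PEA response and 100% = DMSO alone without agonist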
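Assay system: CHO-derived RD-HGA16 cells stably expressing human TAAR1 plus Gα16. Timing: 140 s kinetic read after compound, 140 s after agonist. Technique: kinetic Fluo-8 calcium fluorescence measurement. Measure: % inhibition of agonist calcium response.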
GPR7 antagonist: antagonists of human GPR7 (neuropeptides B/W receptor 1); P48145; GPR7-expressing cells, fluorescence antagonist assay; inhibition, % at 4.4 µM; hit rate 1.1% among 290,000; AID 1861; in the data active means inhibition above about 16%, passing the limit was not always enough;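 further: cells stimulated with the agonist NPW; 0% = agonist with vehicle and 100% = vehicle without agonist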
TAAR1 nonsel count: nonselective antagonism, TAAR1 counter-screen; shares compounds with TAAR1 antag; counterscreen cell line, calcium fluorescence, antagonist mode; inhibition, % at 3 µM; hit rate 77% among 2,400; AID 651780; in the data active means inhibition above about 22%;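 further: CHO-Ga16 host cells stimulated with ATP at an EC80 level; 0% = agonist EC80 plus vehicle and 100% = vehicle without agonist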
TAAR1 antag conf: human TAAR1 antagonism, confirmed | hit rate 40% among 2,400 | TAAR1-expressing cells, fluorescence antagonist read-out | inhibition, % at 3 µM | AID 651785 | shares compounds with TAAR1 antag; in the data active means inhibition above about 49%;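 further: CHO-Ga16 host cells challenged with agonist PEA near its EC80; 0% = agonist at EC80 plus vehicle and 100% = vehicle with no agonist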
Ga16 nonsel ag: nonselective Ga16 agonism, counter-screen | AID 651953 | Ga16-expressing cells, calcium fluorescence, agonist counterscreen | activation, % at 3 µM | hit rate 18% among 2,400 | shares compounds with TAAR1 antag; in the data active means activation above about 12%;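 further: 0% = vehicle wells and 100% = saturating stimulus response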
TAAR1 ag count: counter-screen for human TAAR1 antagonists: TAAR1 agonists | shares compounds with TAAR1 antag | hTAAR1 cell line, fluorescence activation, agonist mode | activation, % at 3 µM | hit rate 2% among 2,400; in the data active means activation above about 37%;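 further: CHO cells stably expressing TAAR1 with calcium dye readout; 0% = DMSO vehicle and 100% = full agonist response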
The depositor's hits bear a star; . = not tested or not shown.

SMILES	OX1R antag-1	OX1R antag-2	TAAR1 ag	CHO parental Ca	TAAR1 antag	GPR7 antagonist	TAAR1 nonsel count	TAAR1 antag conf	Ga16 nonsel ag	TAAR1 ag count
COc1nc(Cl)cn(-c2ccc(C)cc2)c1=O	19.1	-7.0	-2.6	-2.4	3.6	0.8	.	.	.	.
CC(C)c1cc(C(=O)Nc2cccc(C(F)(F)F)c2)no1	18.8	-2.1	6.8	-3.9	3.1	-7.5	.	.	.	.
O=C(CN1C(=O)/C(=C/c2ccccc2F)Sc2ccccc21)NCCCN1CCOCC1	13.4	-25.1	1.1	-23.2	8.0	2.4	.	.	.	.
CCCNC(=O)c1ccccc1NC(=O)c1ccc2c(c1)NC(=O)C(C)S2 (centres undefined)	43.2	-34.0	8.6	-26.9	59.0*	0.1	27.4*	49.3*	7.0	14.2
COc1ccc(S(=O)(=O)N(CC(=O)Nc2ccc3c(c2)OCO3)c2ccccc2OC)cc1	13.7	-2.1	13.9	-3.6	68.9*	-6.3	27.1*	56.2*	5.6	6.0
COc1ccccc1N1CCN(C(=O)c2ccc(Br)o2)CC1	7.6	-8.4	-3.2	3.8	101.4*	.	9.5	15.2	11.4	15.4
CC(C)CCNC(=O)C(c1ccc(O)cc1)N(Cc1cccs1)C(=O)C1COc2ccccc2O1 (centres undefined)	20.2	-10.6	5.1	-20.4	56.6*	-8.1	26.8*	54.0*	4.1	1.3
COc1ccc(CNC(=O)COc2cc3c(c4oc(=O)cc(C)c24)CCC(C)(C)O3)cc1OC	42.5*	-17.1	0.4	-9.4	61.7*	9.3	22.7*	30.6	3.8	3.7
Cc1ccc(-c2nc(N/N=C/c3ccncc3)c3ccccc3n2)cc1	-1.5	-19.9	11.0	-8.4	56.6*	7.5	27.2*	44.2	4.3	1.4
COc1ccc(/C=C2\SC(=S)N(NS(=O)(=O)c3ccc(C)cc3)C2=O)c(OC)c1	60.0*	-12.7	15.6	11.6	68.5*	3.4	15.5	32.9	7.5	4.9
COc1ccc(CN2CCN(CCCCOc3ccc(Cl)cc3)CC2)c(OC)c1OC	5.5	-27.2	8.5	-18.6	-24.8	-8.5	.	.	.	.
O=C(Nc1cccc(S(=O)(=O)NC2=NCCCCC2)c1)c1cc(-c2ccco2)nc2ccccc12	7.7	-10.7	12.6	-6.1	50.9*	-8.5	30.3*	46.4	7.9	5.8
O=C(c1ccc(-c2ccc([N+](=O)[O-])cc2)o1)N1CCCCC1	26.3	-3.3	3.3	-9.5	0.1	5.2	.	.	.	.
COc1ccc(CN2C[C@@]3(O)CC[C@@H](O)[C@@H](OC)[C@@H]3[C@@]2(C)[C@H](O)CC=C(C)C)cc1	.	.	-0.2	.	6.7	.	.	.	.	.
Cc1cc(C)nc(NS(=O)(=O)c2ccc(NC(=O)CN3C(=O)C4CC=CCC4C3=O)cc2)n1 (centres undefined)	9.7	-10.8	12.7	-22.5	-3.4	-6.7	.	.	.	.
O=C(NCc1cc(C(F)(F)F)ccc1Cl)c1cccc2c1C(=O)c1ccc(N3CCOCC3)cc1S2(=O)=O	-1.9	1.6	17.8	-7.5	60.5*	.	33.2*	49.9*	22.2*	21.8
CCCN(C(=O)COC(=O)CCOc1ccc(C)cc1)c1c(N)n(Cc2ccccc2)c(=O)[nH]c1=O	9.4	-6.4	0.1	-0.7	-11.7	.	.	.	.	.
Cc1ccc(NC(=O)CN(C)C(=O)c2cc(-c3cccs3)nn2-c2ccccc2)cc1	4.3	-14.3	4.8	-30.1	54.5*	.	22.3*	39.1	6.3	4.9
COc1ccc(CNC(=O)COc2cc3c(c4oc(=O)cc(C)c24)CCC(C)(C)O3)c(OC)c1	.	.	2.0	.	73.2*	.	24.9*	44.8	6.3	8.0
CC(C)C[C@H]1COc2cc(N3CCCC3)ccc2S(=O)(=O)N1	.	.	1.9	.	4.8	.	.	.	.	.
COc1ccc(Br)cc1CN(C)C(=O)c1ccccc1OCc1c(C)noc1C	10.9	-24.8	9.4	-39.7	57.0*	.	23.2*	33.2	6.8	4.0
COCc1cc(N2CCNC[C@@H]2C)ccc1N1CCN(Cc2ccccc2)[C@@H](C)C1	.	.	2.7	.	2.8	.	.	.	.	.
CCn1c(NC(=O)c2cccc(Cn3cc(Cl)cn3)c2)nc2ccccc21	23.8	-24.0	4.8	-5.8	65.6*	-8.8	26.4*	39.0	5.0	7.2
O=C(c1cc(C2CCCCN2S(=O)(=O)c2cccs2)on1)N1CCOCC1 (centres undefined)	.	.	0.6	.	-2.7	.	.	.	.	.
COC(=O)[C@]12CCCCC=C1N(Cc1cccc3ccccc13)C(=O)[C@H](CC(=O)N1CCC(c3ccccc3)CC1)C2	.	.	0.3	.	29.1	.	.	.	.	.
SMILES	OX1R antag-1	OX1R antag-2	TAAR1 ag	CHO parental Ca	TAAR1 antag	GPR7 antagonist	TAAR1 nonsel count	TAAR1 antag conf	Ga16 nonsel ag	TAAR1 ag count
COCC(=O)N1C[C@@H](C)[C@@H](OC)CN(C)C(=O)c2ccc(NC(=O)c3cnccn3)cc2OC[C@H]1C	.	.	2.9	.	-10.4	.	.	.	.	.
COc1cccc(C(=O)N2CCC[C@@H]2C(=O)N2CCC[C@@H]2C(=O)NCc2ccccc2)c1	.	.	1.4	.	-28.7	.	.	.	.	.
COc1ccccc1NC(=O)Nc1ccc(NC(=O)c2ccccc2O)cc1	-2.7	-8.2	11.9	-14.7	61.0*	4.8	39.0*	46.4	7.0	5.1
COc1cc(/C=N/n2cnnc2)ccc1OC(=O)c1ccncc1	2.5	-7.3	1.7	-10.9	106.7*	-7.9	6.2	3.6	0.6	-0.7
COc1ccc(C(C(=O)NCC2CCCO2)N(Cc2cccs2)C(=O)c2snc(C(N)=O)c2N)cc1 (centres undefined)	17.9	-16.4	18.7	-35.9	59.0*	-7.7	23.2*	58.3*	26.7*	11.7
CCn1c(-c2ccccc2)c[nH]c1=S	15.9	-19.0	-1.6	-7.9	-18.0	2.4	.	.	.	.
CN(c1ccccc1)S(=O)(=O)c1cccc(Cl)c1Cl	31.3	-18.5	-3.1	-8.3	-58.1	-11.6	.	.	.	.
Cc1ccc(S(=O)(=O)N(C)c2ccc(OC(=O)CN3C(=O)NC4(CCCC4)C3=O)cc2)cc1C	15.4	-23.2	13.4	2.4	82.0*	.	39.7*	51.4*	11.5*	8.2
COc1ccc(C)cc1NC(=O)Cc1csc(NC(=O)Nc2ccccc2OC)n1	.	.	6.5	.	72.6*	.	26.9*	47.7	8.3	6.1
COc1ccc(-c2cc(C(=O)N/N=C/c3cccnc3)c3ccccc3n2)cc1	.	.	6.0	.	11.4	3.4	.	.	.	.
CC(=O)N1CCN(S(=O)(=O)c2cccc(C(=O)Nc3ccc(C)cn3)c2)CC1	1.7	-0.1	2.7	-7.3	-16.3	-2.6	.	.	.	.
CC(O)CNc1ccc(-c2nn(C)c(=O)c3ccccc23)cc1[N+](=O)[O-] (centres undefined)	33.1	-25.0	-0.5	-12.3	1.7	-7.4	.	.	.	.
OCC1SC(O)C(O)C(O)C1O (centres undefined)	.	.	0.5	.	-7.6	.	.	.	.	.
